This is a sample that favours compounds with a hit; in the whole collection about 2.3% have one here.
PME-1 primary: PME-1 inhibitors via competitive probe labeling, primary screen, biochemical, fluorescence polarization, FP-Rh probe, HTS; 0.53% of 320,000 active; recombinant PME-1; inhibition, % at 5.9 µM; Protein phosphatase methylesterase 1 (Homo sapiens), Q9Y570;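 active = inhibition above the campaign mean of all compounds plus 3 SD, cut at about 26% in these data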;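 also: competitive labeling of PME-1 active site by serine hydrolase directed probe; inhibitors block probe labeling so polarization falls and inhibition rises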
PAD4 FP inh: human PAD4 inhibitors, primary screen, biochemical, fluorescence polarization, 1536-well format | Protein-arginine deiminase type-4 (Homo sapiens), Q9UM07 | recombinant PAD4, RCA probe fluorescence polarization | inhibition, % at 6.36 µM | 0.41% of 330,000 active | AID 485272, 2010;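 active = percent inhibition above a cutoff equal to the mean of all tested compounds plus 3 SD, cut at about 15% in these data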
Fam108B inh: mouse Fam108B serine hydrolase inhibitors, primary screen, counter-screen for RBBP9 inhibitor project, biochemical, fluorescence polarization. 0.33% of 300,000 active. inhibition, % at 9.51 µM. AID 1947, 2009. recombinant Fam108B, FP-Rh probe fluorescence polarization;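 active = inhibition above the screen mean inhibition plus 3 SD, computed separately per campaign, cut at about 18% in these data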;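 also: inhibitors lower polarization as less probe binds the enzyme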
PRMT1 FP inh: PRMT1 methyltransferase inhibitors, primary screen, biochemical, fluorescence polarization. Protein arginine N-methyltransferase 1 (Homo sapiens), Q99873. recombinant PRMT1, activity-based probe fluorescence polarization. inhibition, % at 2.79 µM. 1.3% of 370,000 active. AID 652257, 2013;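 active = inhibition above about 21% made by adding two undisclosed values, limit read from the data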
Target sequence (Q99873 whole entry, looked up): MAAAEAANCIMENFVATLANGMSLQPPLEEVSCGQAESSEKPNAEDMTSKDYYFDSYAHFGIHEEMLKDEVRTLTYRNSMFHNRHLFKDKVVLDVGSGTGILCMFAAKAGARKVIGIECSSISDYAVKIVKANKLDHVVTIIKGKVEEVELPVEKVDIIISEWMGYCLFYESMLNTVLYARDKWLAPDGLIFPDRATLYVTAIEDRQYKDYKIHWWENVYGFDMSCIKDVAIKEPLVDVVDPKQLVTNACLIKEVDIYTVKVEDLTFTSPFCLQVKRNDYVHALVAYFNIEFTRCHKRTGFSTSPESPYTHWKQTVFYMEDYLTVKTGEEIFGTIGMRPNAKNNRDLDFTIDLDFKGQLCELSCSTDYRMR
RBBP9 inh: human RBBP9 inhibitors, primary screen, biochemical, fluorescence polarization, FP-Rh probe, HTS. Serine hydrolase RBBP9 (Homo sapiens), O75884. recombinant RBBP9. inhibition, % at 7.94 µM. 0.2% of 220,000 active. AID 1515, 2009;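 active = inhibition above the campaign mean of all tested compounds plus 3 SD, cut at about 14% in these data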
Target sequence (O75884 whole entry, looked up): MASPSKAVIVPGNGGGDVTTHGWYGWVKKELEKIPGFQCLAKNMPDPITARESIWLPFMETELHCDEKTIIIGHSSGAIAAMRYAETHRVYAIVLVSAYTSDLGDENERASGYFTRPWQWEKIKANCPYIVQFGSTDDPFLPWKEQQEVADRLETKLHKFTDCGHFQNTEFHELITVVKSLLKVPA
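Controls: DMSO-treated enzyme wells and wells lacking RBBP9 | Material: RBBP9 protein | Technique: Fluorescence polarization | Replication: Single well per compound, no replicates | Buffer or medium: Tris-NaCl-Pluronic buffer, pH 8.0 | Timing: 30 min compound preincubation, 45 min probe labeling, 25 °C | Read-out basis: Percent inhibition from mP, scaled between DMSO and no-protein wells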
GSTO1 counter: inhibitors of recombinant GSTO1, primary screen, counter-screen for RBBP9 inhibitor project, biochemical, fluorescence polarization; 1.1% of 300,000 active; AID 1974, 2009; activity-based probe fluorescence polarization; Glutathione S-transferase omega-1 (Homo sapiens), P78417; inhibition, % at 5.96 µM;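 active = inhibition above the campaign mean inhibition plus 3 SD, cut at about 35% in these data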
GSTO1 confirm: GSTO1 inhibitor hit confirmation, counter-screen for RBBP9 inhibitor project, biochemical, fluorescence polarization, triplicate; shares compounds with GSTO1 counter; recombinant GSTO1, probe fluorescence polarization; inhibition, % at 5.96 µM; 54% of 2,400 active;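 active = inhibition above the primary screen's cutoff, its mean inhibition plus 3 SD, cut at about 35% in these data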;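 also: loss of polarization as inhibitors block binding of rhodamine sulfonate ester activity probe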
Each line names hits and unclear results; the compound was inactive in the other large screens (follow-up assays come after a bar, where shown).

CCOc1ccccc1N1CCN(C2=C(NS(=O)(=O)c3cccs3)C(=O)c3ccccc3C2=O)CC1	GSTO1 counter 63 | GSTO1 confirm inactive
O=C(NC1CCCCC1)Oc1cc2oc(=O)sc2cc1Br	PRMT1 FP inh 82, GSTO1 counter 51 | GSTO1 confirm inactive
COC(=O)CCC(=O)OC1(C)C(=O)C2=CN(C3CC3)C(c3ccc(OC)cc3)=CC2=C(Br)C1=O (centres undefined)	GSTO1 counter 63 (no result: RBBP9 inh) | GSTO1 confirm inactive
Oc1ccc(-c2csc(Nc3cccc4ccccc34)n2)cc1O	GSTO1 counter 61.5 (no result: RBBP9 inh) | GSTO1 confirm inactive
COc1cc(/C=N/NS(=O)(=O)c2ccc(C(C)(C)C)cc2)cc([N+](=O)[O-])c1O	GSTO1 counter 50 | GSTO1 confirm 64
O=C1C(Cl)=C(NC(=O)c2ccccc2)C(=O)C(Cl)=C1NC(=O)c1ccccc1	PAD4 FP inh 50.5, PRMT1 FP inh 96.1, GSTO1 counter 78.8 (no result: RBBP9 inh) | GSTO1 confirm inactive
O=C(NCCN1CCOCC1)NC1(C(F)(F)F)Oc2ccc(Cl)cc2O1 (centres undefined)	GSTO1 counter 49.2 | GSTO1 confirm inactive
CC(=O)Oc1ccc(OC(C)=O)c(SCCCCCN2CCOCC2)c1	GSTO1 counter 79 | GSTO1 confirm inactive
Cc1cc(C)cc(NC(=O)CCc2c(C)nn(-c3ccc(N4CCCCC4)nn3)c2C)c1	GSTO1 counter 67 (no result: RBBP9 inh) | GSTO1 confirm inactive
Cc1ccc(CNC(=O)Nc2ccc(F)cc2F)n1C	none (no result: PME-1 primary, PAD4 FP inh, Fam108B inh, RBBP9 inh, GSTO1 counter)
Cc1[nH]n(-c2ccccc2)c(=O)c1C(C[N+](=O)[O-])c1ccccc1Cl (centres undefined)	GSTO1 counter 43 | GSTO1 confirm inactive
COC(=O)CCC(=O)OC1(C)C(=O)C=C2C=C(C3CC3)N(Cc3ccc(OC)cc3)C=C2C1=O (centres undefined)	none (no result: RBBP9 inh)
COc1ccc(CCn2c(NN)nc3c2c(=O)[nH]c(=O)n3C)cc1	GSTO1 counter 41 | GSTO1 confirm inactive
O=C1C(Cl)=C(NCCCO)C(=O)c2ccccc21	GSTO1 counter 61.9 | GSTO1 confirm inactive
O=C1C(Cl)=C(NCCCN2CCOCC2)C(=O)c2ccccc21	none (no result: PME-1 primary, PAD4 FP inh, Fam108B inh, RBBP9 inh, GSTO1 counter)
CCCCCn1c(=O)[nH]c2cc(C(=O)NCCCN3CCCCC3)ccc2c1=O	none
CCN(CC)P(=O)(Nc1ccc(Br)cc1)c1c(C)nn(CCC#N)c1NC(=O)c1ccc(Cl)cc1 (centres undefined)	GSTO1 counter 47 (no result: RBBP9 inh) | GSTO1 confirm inactive
CC1(C)CC(=O)C(C=NCCc2ccc(S(N)(=O)=O)cc2)=C(O)C1	GSTO1 counter 41 | GSTO1 confirm inactive
COc1ccc(CCNS(=O)(=O)c2ccc3c(c2)NC(=O)CO3)cc1OC	none (no result: RBBP9 inh)
Cc1sc2nc(CN(Cc3cccs3)C(=O)NC3CCCCC3)[nH]c(=O)c2c1C	none
COc1ccc(NC(=O)Nc2ccccc2OC)cc1	none
Cc1cc(C)n2c(=O)c3ccc(Cl)cc3nc2c1C#N	GSTO1 counter 53.1 | GSTO1 confirm inactive
Oc1ccc(/C=N/Nc2cc(N3CCCC3)nc(N3CCCC3)n2)cc1O	GSTO1 counter 46 | GSTO1 confirm 79
C#CC(=O)N(c1ccc(OC)c(OC)c1)C(C(=O)NC1CCCC1)c1cccs1 (centres undefined)	GSTO1 counter 48 | GSTO1 confirm 52
COc1cc2cc(CCOC(=O)N3CCCCC3)oc(=O)c2cc1OC	none (no result: Fam108B inh, RBBP9 inh, GSTO1 counter)
O=C(Nc1ccccc1)NN(C(=O)CCl)c1ccccc1	GSTO1 counter 82.4 (no result: RBBP9 inh) | GSTO1 confirm 87.7
c1ccc(C(c2ccccn2)c2ccccn2)cc1	none
O=C1c2ccccc2C(=O)C2OC12 (centres undefined)	GSTO1 counter 76 (no result: PRMT1 FP inh, RBBP9 inh) | GSTO1 confirm inactive
C[C@@H]1O[C@@H](O[C@H]2[C@H](O)[C@@H](O)[C@H](Oc3c(-c4ccc(O)cc4)oc4cc(O)cc(O)c4c3=O)O[C@@H]2CO)[C@H](O)[C@H](O)[C@H]1O	none (no result: PME-1 primary, Fam108B inh, RBBP9 inh, GSTO1 counter)
CCC(C)NC(=O)c1cn(CCOC)c(=O)c2c1c1ccccc1n2C (centres undefined)	none (no result: RBBP9 inh)
O=C(CCl)NNC(=O)c1c(O)c2ccccc2[nH]c1=O	GSTO1 counter 88.7 | GSTO1 confirm 96.9
CN(Cc1ccccc1)C(=O)CC(c1ccccc1)c1cc(Cl)ccc1O (centres undefined)	GSTO1 counter 57.6 | GSTO1 confirm inactive
Cn1ccc2c(-c3cccnc3)cc3c(c21)C1CCC3C1 (centres undefined)	none (no result: PME-1 primary, PAD4 FP inh, Fam108B inh, RBBP9 inh, GSTO1 counter)
CCc1ccc(NC(=O)C(=O)NCCN2CCN(Cc3ccc([N+](=O)[O-])cc3)CC2)cc1	none
CCCN1C(=S)c2ccccc2C1c1ccccc1 (centres undefined)	GSTO1 counter 60.1 (no result: RBBP9 inh) | GSTO1 confirm inactive
Cn1nc(C(=O)NCC2CCCO2)c2ccccc2c1=O (centres undefined)	GSTO1 counter 74.6 | GSTO1 confirm inactive
COC(=O)CCC(=O)OC1(C)C(=O)C=C2C=C(C3CC3)N(CCc3c[nH]c4ccccc34)C=C2C1=O (centres undefined)	none (no result: RBBP9 inh)
Cc1c2ccccc2cc[n+]1CCCS(=O)(=O)[O-]	none
CCOC(=O)CP(=O)(c1ccccc1)c1ccccc1	none
CCOC(=O)CSc1nnnn1-c1cc(OC)c(Cl)cc1OC	none
COc1ccc(NS(=O)(=O)c2cccc(C(=O)NNC(=O)c3ccccc3O)c2)cc1	GSTO1 counter 46.9 (no result: RBBP9 inh) | GSTO1 confirm inactive
Nc1ccc2c(S(=O)(=O)O)cccc2c1S(=O)(=O)O	none (no result: PME-1 primary, PAD4 FP inh, Fam108B inh, RBBP9 inh, GSTO1 counter)
O=C(CN1CCCC1)Nc1c(C(=O)C2CC2)oc2ccccc12	none
Nc1ncnc2oc(-c3ccco3)c(-c3ccco3)c12	PRMT1 FP inh 61, GSTO1 counter 56 | GSTO1 confirm inactive
CCOC(=O)c1c(CN(C)C)n(C)c2c(O)c(N=NC(N)=O)c3ccc(Br)cc3c12	GSTO1 counter 49.3 (no result: RBBP9 inh) | GSTO1 confirm inactive
COc1ccc(C(=O)c2oc3nc(C)cc(C)c3c2N)cc1	none
Cc1cc(C(=O)N/N=C/c2ccc([N+](=O)[O-])o2)c(C)o1	GSTO1 counter 38 | GSTO1 confirm inactive
O=C1C(Cl)=C(NCCN2CCOCC2)C(=O)c2ccccc21	GSTO1 counter 41.5 (no result: RBBP9 inh) | GSTO1 confirm inactive
COc1ccc([C@@H]2OC2(C(N)=O)C(N)=O)cc1	none
CC1(C)CC(=O)C(C=Nc2ccc(O)cc2)=C(O)C1	GSTO1 counter 38 | GSTO1 confirm inactive

Screening data as filed in PubChem.
